Results on 11 compounds are retold here after ChEMBL document CHEMBL1177741, “Cardiac glycosides from Antiaris toxicaria with potent cardiotonic activity” (J Nat Prod, 2010).

Data set [1] in a line: Cardiotonic activity in guinea pig left atrial muscles assessed as minimum positive inotropic effective concentration causing myocardial contraction. It is filed as functional, Cavia porcellus, Muscle tissue. In outline: (§1)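 Guinea pig left atrial or right ventricular strips were perfused with Tyrode's solution, held at 1 g tension and paced at 2 Hz (2 ms, twice threshold). After about 60 min stabilisation, drug was added cumulatively. PIECmin was recorded as the lowest concentration that increased myocardial contraction.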

Data set [2] in a line: Cardiotonic activity in guinea pig right ventricular muscles assessed as minimum positive inotropic effective concentration causing myocardial contraction. The class given is functional, Cavia porcellus, Muscle tissue. The method, boiled down: as §1
A short description of data set [3]: Cardiotonic activity in guinea pig left atrial muscles assessed as maximum positive inotropic effective concentration causing myocardial contraction relative to basal level. It is filed as functional, Cavia porcellus, Muscle tissue. The method, boiled down: (§2)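 Isolated left atrial or right ventricular strips from adult guinea pigs (300–500 g; pentobarbital 25 mg/kg i.p.; heart retrogradely perfused with Tyrode's, pH not stated). Tissue held at 1 g tension, paced at 2 Hz (2 ms pulses, twice threshold), stabilised about 60 min, then given cumulative drug additions. Maximal inotropic effect taken at the concentration just before arrhythmia onset.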

Data set [4] is described as follows: Cardiotonic activity in guinea pig right ventricular muscles assessed as maximum positive inotropic effective concentration causing myocardial contraction relative to basal level. The class given is functional, Cavia porcellus, Muscle tissue. In outline: as §2
Data set [5] is described as follows: Safety index, ratio of arrhythmogenic concentration to minimum positive inotropic effective concentration causing myocardial contraction in guinea pig left atrial muscles. To be noted: for selectivity ratio: isolated left atrial muscles. The class given is toxicity, tissue-based, Cavia porcellus, Muscle tissue. In outline: (§3)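 Paced guinea pig left atrial or right ventricular strips (1 g tension, 2 Hz) received cumulative drug addition. The lowest concentration raising contraction (PIECmin) and the concentration inducing arrhythmia were both recorded. Safety index was calculated as the ratio of the arrhythmogenic concentration to PIECmin.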

A short description of data set [6]: Safety index, ratio of arrhythmogenic concentration to minimum positive inotropic effective concentration causing myocardial contraction in guinea pig right ventricular muscles. The class given is toxicity, tissue-based, Cavia porcellus, Muscle tissue. To be noted: for selectivity ratio: isolated right ventricular muscles. In outline: as §3
For another data set, the species on record is Cavia porcellus. As to the kind of experiment: Inhibition of Na(+)/K(+)-ATPase in guinea pig atria by whole cell patch clamp method. Background: In patch-clamp work, channel activity is measured electrically.

For `C[C@@H]1O[C@H](O[C@H]2CC[C@@]3(C=O)[C@H](CC[C@@H]4[C@@H]3CC[C@]3(C)[C@@H](C5=CC(=O)OC5)CC[C@]43O)C2)[C@H](O)[C@H](O)[C@H]1O` [MALAYOSIDE], the Activity in data set [1] is 0.25 µM; in data set [2] it was 0.25 µM; in data set [3] it was 660%; in data set [4], 464%. For the same compound, the selectivity ratio in data set [5] was 20; in data set [6], 24. Moreover, the inhibition result in the data set filed under Cavia porcellus is “Dose-dependent effect”.

Regarding `C[C@H]1O[C@H](O[C@H]2CC[C@]3(C=O)[C@H]4CC[C@]5(C)[C@@H](C6=CC(=O)OC6)CC[C@]5(O)[C@@H]4CC[C@]3(O)C2)[C@H](O)[C@H](O[C@@H]2O[C@H](CO)[C@@H](O)[C@H](O)[C@H]2O)[C@@H]1O` [GLUCOSTROPHALLOSIDE], the Activity in data set [1] is 0.25 µM; in data set [2], 1 µM; in data set [3] it was 489%; in data set [4], 350%. Further, the selectivity ratio in data set [5] and in data set [6] was 10 each time.

As for `C[C@@H]1O[C@@H](O[C@H]2C[C@@H](O)[C@]3(CO)[C@H]4[C@H](O)C[C@]5(C)[C@@H](C6=CC(=O)OC6)CC[C@]5(O)[C@@H]4CC[C@]3(O)C2)[C@H](O)[C@H](O)[C@H]1O` [OUABAIN], the Activity in data set [1] is 0.05 µM; in data set [2] it was 0.05 µM; in data set [3] it was 775%; in data set [4], 249%. Also, the selectivity ratio in data set [5] and in data set [6] was 20 throughout.

As for `C[C@H]1O[C@@H](O[C@H]2CC[C@]3(C)[C@H]4CC[C@]5(C)[C@@H](C6=CC(=O)OC6)CC[C@]5(O)[C@@H]4CC[C@]3(O)C2)[C@H](O)[C@H](O)[C@H]1O` [ANTIAROSIDE A], the Activity worked out at 0.1 µM in data set [1], 0.083 µM in data set [2], 158% in data set [3] and 150% in data set [4]. The selectivity ratio came to 4.3 in data set [5] and 2 in data set [6].

Turning to `C[C@@H]1O[C@H](O[C@H]2CC[C@]3(C)[C@H]4CC[C@]5(C)[C@@H](C6=CC(=O)OC6)CC[C@]5(O)[C@@H]4CC[C@]3(O)C2)[C@H](O)[C@H](O)[C@H]1O` [PERIPLORHAMNOSIDE], the Activity worked out at 0.05 µM in data set [1], 0.25 µM in data set [2], 381% in data set [3] and 355% in data set [4]. Besides, the selectivity ratio came to 11 in data set [5] and 8.8 in data set [6].

Turning to `C[C@@H]1O[C@H](O[C@H]2CC[C@]3(C=O)[C@H]4C[C@@H](O)[C@]5(C)[C@@H](C6=CC(=O)OC6)CC[C@]5(O)[C@@H]4CC[C@]3(O)C2)[C@H](O)[C@H](O)[C@H]1O`, the Activity turned out to be 1 µM in data set [1], 2 µM in data set [2], 243% in data set [3] and 250% in data set [4]. Moreover, the selectivity ratio is 10 in data set [5] and 15 in data set [6].

As for `C[C@H]1O[C@H](O[C@H]2CC[C@]3(C=O)[C@H]4C[C@@H](O)[C@]5(C)[C@@H](C6=CC(=O)OC6)CC[C@]5(O)[C@@H]4CC[C@]3(O)C2)[C@H](O)[C@H](O)[C@H]1O`, the Activity in data set [1] is 0.5 µM; in data set [2], 2 µM; in data set [3], 220%; in data set [4], 200%. Besides, the selectivity ratio is 10 in data set [5] and 15 in data set [6].

For `C[C@@H]1O[C@H](O[C@H]2CC[C@]3(CO)[C@H]4CC[C@]5(C)[C@@H](C6=CC(=O)OC6)CC[C@]5(O)[C@@H]4CC[C@]3(O)C2)[C@H](O)[C@H](O)[C@H]1O` [CONVALLATOXOL], the Activity amounted to 0.1 µM in data set [1], 0.25 µM in data set [2], 138% in data set [3] and 625% in data set [4]. For the same compound, the selectivity ratio in data set [5] amounted to 5; in data set [6] it was 20.

With `C[C@@H]1O[C@H](O[C@H]2CC[C@@H]3[C@H]4CC[C@]5(C)[C@@H](C6=CC(=O)OC6)CC[C@]5(O)[C@@H]4CC[C@]3(O)C2)[C@H](O)[C@H](O)[C@H]1O` [ANTIAROSIDE I], the Activity in data set [1] came out at 0.83 µM; in data set [2] it was 0.67 µM; in data set [3], 562%; in data set [4], 1246%. In addition, the selectivity ratio came to 6.7 in data set [5] and 10.7 in data set [6].

For `C[C@@H]1O[C@H](O[C@H]2CC[C@@]3(C(=O)O)[C@H](CC[C@@H]4[C@@H]3CC[C@]3(C)[C@@H](C5=CC(=O)OC5)CC[C@]43O)C2)[C@H](O)[C@H](O)[C@H]1O` [ANTIAROSIDE E], the Activity in data set [1] amounted to 0.42 µM; in data set [2], 1.33 µM; in data set [3], 264%; in data set [4] it was 230%. The results for the selectivity ratio in data set [5] and in data set [6] were 10 and 7.7, respectively.

For `CO[C@H]1[C@@H](O[C@H]2CC[C@]3(C=O)[C@H]4CC[C@]5(C)[C@@H](C6=CC(=O)OC6)CC[C@]5(O)[C@@H]4CC[C@]3(O)C2)O[C@H](C)[C@@H](O)[C@H]1O` (stereo in doubt; 20) [STROPHATHOJAVOSIDE], the Activity in data set [1] stood at 0.5 µM; in data set [2], 0.5 µM; in data set [3] it was 225%; in data set [4] it was 350%. The Ratio was 2.5 in data set [5] and 4 in data set [6].
